Reference: the M2OR odorant receptor database

target: T1, OR1A1 (Homo sapiens) (UniProt Q9P1Q5); conditions: stereoisomer not certain
T1 sequence (whole entry): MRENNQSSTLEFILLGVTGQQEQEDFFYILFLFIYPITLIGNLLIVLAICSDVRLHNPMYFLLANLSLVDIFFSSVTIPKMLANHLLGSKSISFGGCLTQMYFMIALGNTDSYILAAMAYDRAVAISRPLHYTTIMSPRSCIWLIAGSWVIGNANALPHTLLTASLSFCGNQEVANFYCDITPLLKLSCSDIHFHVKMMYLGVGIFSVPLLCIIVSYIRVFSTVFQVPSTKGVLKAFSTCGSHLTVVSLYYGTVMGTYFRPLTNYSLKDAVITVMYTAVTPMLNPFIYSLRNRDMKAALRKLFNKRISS
How it was run: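 Values were gathered from published papers (main text and supplementary material), with extra details requested from the original authors when needed, and checked for typos and inconsistencies. Each receptor–molecule pair is called responsive (active) if the original authors judged the measured signal statistically different from baseline, and non-responsive (inactive) otherwise. Assay methods varied by source, often transient mammalian cell-line luciferase assays. Recorded details include cell line, G-protein, co-transfected protein and tags.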

Structure (SMILES) | odorant receptor agonist call
C=Cc1ccc(O)cc1 | inactive
O=C(O)CCc1ccccc1 | inactive
C=C(C)C1CC=C(C)C(OC(C)=O)C1 (configuration not stated) | inactive
CCOC(=O)CC(C)C | inactive
CCCC(O)CC(=O)OCC (configuration not stated) | inactive
CCOC(C)OCC | inactive
Cc1occc1S | inactive
CCCSSSC | inactive
CCC(C)C(=O)OC (configuration not stated) | inactive
CCCCCCCC1CCC(=O)O1 (configuration not stated) | inactive
O=C1Cc2ccccc2O1 | inactive
CCCCCC1CCC(=O)O1 (configuration not stated) | active
CCOC(C)=O | inactive
CCOC(=O)CCC(C)C | inactive
SCCc1ccccc1 | active
CCCCCCCCCC(=O)OCC | inactive
CCCCCOC(=O)CCCCC | inactive
CCCCCCCCC=CC=O | inactive
COc1ccccc1 | inactive

Structure (SMILES) | odorant receptor agonist call
CCCC(=O)C(C)CC (configuration not stated) | inactive
CC(C)C12CCC(C)(CC1)O2 | inactive
CCC=CCCC=CC=O | inactive
COc1cc(C(=O)O)ccc1O | inactive
CCCCCCC=CC=O | inactive
CCCCC(C)=O | inactive
CCCCCCC1CCC(=O)O1 (configuration not stated) | inactive
CCCCCC(=O)CC | active
CCOC(=O)C=Cc1ccccc1 | inactive
CC(C)=CCCC(C)=CC#N | inactive
CC(=O)C=CC1C(C)=CCCC1(C)C (configuration not stated) | inactive
CC(=O)OCCc1ccccc1 | active
SCc1cccs1 | inactive
CC1=CCC(C(C)(C)S)CC1 (configuration not stated) | inactive
CCOC(=O)c1ccccc1 | inactive
CCCC(S)CCO (configuration not stated) | inactive
CCCCCCCO | active
CCC(C)COC(C)=O (configuration not stated) | inactive
